High-throughput results (PubChem BioAssay)
Many of the other results were omitted from the sample, so hits are more common in it than they were.
INS promoter act = activators of insulin promoter-driven GFP, primary screen, imaging, TRM-6 cells, eGFP reporter, cell count | 130,000 tested, 0.81% active | plate-scaled: unstimulated 0, stimulated control 100 | activation, % at 2 µM;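 active = activation at 2 µM above a set limit, confirmed on inspection of the cell images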;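 note: share of cells whose green reporter signal exceeds an intensity cutoff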
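Material: Human fetal islet-derived TRM-6 cells with tamoxifen-inducible insulin promoter–eGFP reporter | Medium: Low-glucose (5.5 mM) medium with tamoxifen | Probe or stimulus: Tamoxifen inducer, 0.75 µM, in seeding medium | Schedule: Tamoxifen pre-incubation 15 h overnight, then compound exposure 48 h at 37 °C | Detection: High-content imaging of fixed cells with Hoechst nuclear stain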
* hit, by the source's call.

SMILES | INS promoter act
COc1cc(OC)cc(-c2nnc(SCC(=O)Nc3cc(C)on3)o2)c1 | 113*
CCN(CC)C(=O)CSc1nc2ccccc2c(=O)n1CCC(=O)NCc1ccc(F)cc1 | 114
CC(=O)c1cn(CC(=O)Nc2ccc(C)c(C)c2)c2ccccc12 | 533*
COc1ccc(CCn2c(-n3nc(C)cc3C)nc3c2c(=O)[nH]c(=O)n3C)cc1 | -5
CCOC(=O)c1nc2cc3n(c(C)c-2c1C)C(C)C(CC)=C3C (stereo unspecified) | 219
O=C1/C(=C/c2ccco2)CCc2ccccc21 | 0
COC(=O)c1ccccc1NC(=O)c1ccc(COc2ccccc2)o1 | 585*
CSCC[C@H](NC(=O)CCn1nnc2ccccc2c1=O)C(=O)O | 150*
Cc1ccc(Nc2nc(N)nc(CSC(=S)N3CCOCC3)n2)c(C)c1 | -3
COc1ccc(OC)c(/C=N/NC(=O)CCCC(=O)Nc2cccc(Br)c2)c1 | 7
CN(C)c1nc(SCc2ccc(Cl)cc2)nc2c1CCCC2 | 3
CC1CCN(C(=S)c2cn(Cc3cccc(F)c3)c3ccccc23)CC1 | 8
COc1cc2c(cc1OC)CN(CC(=O)Nc1ccccc1C#N)CC2 | 0
Cn1c(=O)[nH]c(=O)c2c1nc(CN1CCN(c3ccc(F)cc3)CC1)n2CCc1ccccc1 | 329
CCOC(=O)c1oc2nc(CC(C)C)c3c(c2c1N)CCC3 | -6
Cc1ccc(S(=O)(=O)Nc2ccc(N(C)C)cc2)cc1 | 0
O=C(CSc1nnc(-c2ccc(Cl)cc2)n1Cc1ccco1)NCc1ccc2c(c1)OCO2 | 80*
CSc1nsc(SC)c1C(=O)Nc1ccc(C)cc1 | 5
C=CCn1c(=O)c2ccccc2n2c(SCC(N)=O)nnc12 | 9
O=C(NCCCn1ccnc1)/C(=C\c1cccnc1)NC(=O)c1cccc(Br)c1 | 0
COc1ccc(C(=O)N/N=C/c2ccc(OC)c(OS(=O)(=O)c3ccccc3)c2)cc1 | -5
Cc1nc(N)c(C#N)c(-c2ccccc2)c1C | 0
Cc1cc(C2C(C#N)=C(N)SC(N)=C2C#N)c(C)s1 | 185
CC(C)c1cc(NCC2CCCO2)n2c(nc3ccccc32)c1C#N (stereo unspecified) | 79*
COc1cc(/C=C(\C#N)C(=O)Nc2cc(C(F)(F)F)ccc2Cl)ccc1OCC(=O)Nc1cccc(C(F)(F)F)c1 | 0
SMILES | INS promoter act
CN(C)c1ccc(/C=C/c2cc[n+](C)cc2)cc1 | 174*
Cc1cc(Br)c(S(=O)(=O)n2nnc3ccccc32)cc1C | -25
O=C(NC1CCCCC1)c1cc([N+](=O)[O-])ccc1N1CCCCC1 | 8
O=c1cc(N2CCCCC2)c(-c2ccccc2)nn1Cc1cccc(Cl)c1 | 5
CCC(C)(C)NC(=O)C(c1ccncc1)N(Cc1ccc(C)cc1)C(=O)c1csnn1 (stereo unspecified) | 0
Cc1ccc(CSc2nnc(-c3ccncc3)o2)c(C)c1 | 4
O=C1NC2(CCCCC2)Oc2ccccc21 | 7
Cc1cc(OCC(=O)c2ccc(F)cc2)ccc1N1C(=O)CCC1=O | 7
COc1cc(/C=N\NC(=O)c2ccc(Cn3cc(Br)c([N+](=O)[O-])n3)o2)cc(OC)c1O | 0
CCCCC(CCC(=O)O)(C(=O)OCC)c1csc(N)n1 (stereo unspecified) | 0
CCc1c(C)c(C#N)c2nc3ccccc3n2c1Cl | 153
CC(Sc1nncs1)C(=O)Nc1ccc2c(c1)OCO2 (stereo unspecified) | -7
O=C(CSc1nncs1)NC(=O)NC1CCCC1 | 0
COc1ccc(CCNC(=O)/C(C#N)=C/c2cccc(OCc3ccccc3)c2)cc1OC | -5
COC(=O)COc1ccc(S(=O)(=O)Nc2ccc3c(c2)OCO3)cc1Cl | 228
CC1(C)Cc2ccccc2/C(=C/C(=O)N2CCCCCC2)N1 | 557*
CCN(C(=O)CN1CCN(C)CC1)c1cccc2ccccc12 | 7
COc1ccc(-c2nn(C)c(=O)c3ccccc23)cc1CNC(=O)CN1CCOCC1 | 98
COC(=O)c1c(NC(=O)Cc2cccs2)sc(C(=O)NC2CCCCC2)c1C | 290
CCOC(=O)N1CCC(NC(=O)c2cc(S(=O)(=O)N3CCCCC3)ccc2F)CC1 | -3
Cc1cccc2cc(CN(Cc3ccco3)C(=O)c3cccs3)c(=O)[nH]c12 | -3
Cc1ccccc1N1C(=O)CC2(CCCC2)CC1=O | 115
COc1ccc(-c2nnn(CC(=O)N(CC(=O)NCCC(C)C)c3ccccc3)n2)cc1OC | 0
CCc1ccc(S(=O)(=O)/N=C2/C=C(Sc3ncn[nH]3)C(=O)c3ccccc32)cc1 | 169
COc1cc(SC)ccc1C(=O)N1CCCCCC1 | -5
SMILES | INS promoter act
O=C1CCCC2=C1C(c1cccc(O)c1)c1c(ccc3ncccc13)N2 (stereo unspecified) | 7
CCCN1C=CC(=C/C=C(\C#N)C(=O)OCC)C=C1 | 141*
CC(Sc1nnc(NC2CCCCC2)s1)C(=O)Nc1ccc2c(c1)C(=O)c1ccccc1C2=O (stereo unspecified) | -8
CCOc1ccc(NC(=O)Nc2cc(C)ccc2F)cc1 | -7
Cc1ccc2[nH]c(C)c(CCNC(=O)C3CCCCC3C(=O)OCC(F)(F)F)c2c1 (stereo unspecified) | 8
NC(=O)CSc1nc2ccccc2n1-c1ccccc1 | 342
CC(c1ccccn1)N(CCN(C)C)C(=S)Nc1cccc(F)c1 (stereo unspecified) | 10
CCS(=O)(=O)N1CCCC(C(=O)NC2CCCC2)C1 (stereo unspecified) | -3
COc1ccccc1NC(=O)CC1C(=O)NCCN1C(=O)Nc1ccccc1 (stereo unspecified) | 0
CCCS(=O)(=O)N1CCN=C1SCc1ccc(C)cc1 | 0
Cc1cc(NC(=O)CSc2nc(-c3ccccc3)cs2)no1 | 103
CCN(CC)CCn1c(=N)n(CC(O)c2ccco2)c2ccccc21 (stereo unspecified) | 508*
Cc1ccc(OCCCC(=O)NC(C)c2ccccc2)cc1 (stereo unspecified) | 0
CC(=O)Nc1nnc(CCS(=O)(=O)c2ccc(C)c(C)c2)s1 | -4
COc1cccc(-n2c(Cn3nc(C(F)(F)F)cc3C)n[nH]c2=S)c1 | -5
O=c1c(-c2nnc(SCc3ccc(Cl)c(Cl)c3)o2)cccn1Cc1ccccc1 | -4
CCN1C(=O)/C(=c2/s/c(=C3\SC(C)=C(C)N3CC)c(=O)n2CC)N(c2ccccc2)C1=S | 369
CCN(CC)CCCN1C(=O)C(O)=C(C(=O)c2cccs2)C1c1ccccn1 (stereo unspecified) | -57
N#Cc1ccc(C2=NC(C(F)(F)F)(C(F)(F)F)c3c(n(Cc4ccco4)c(=O)[nH]c3=O)N2)cc1 | 3
O=C(Cn1cccc1C(=O)c1ccccc1)NCc1cccc(Cl)c1 | 387*
O=C(CCCOc1ccc(Cl)cc1Cl)NNC(=O)c1ccc(NC(=O)c2ccccc2)cc1 | 5
c1ccc(Oc2cccc(OCCCCN3CCCC3)c2)cc1 | 3
C#CCOCCOCCOCCNc1nc(N2CCN(C(=O)[C@H]([C@@H](C)O)n3cc(CCCCN)nn3)CC2)nc(N2CCN(C(=O)[C@H](Cc3ccc(O)cc3)n3cc(CCO)nn3)CC2)n1 | 9
O=C(CNC(=O)OCc1ccccc1)NCC(=O)N1CCCC1C(=O)OCc1ccccc1 (stereo unspecified) | 8
O=c1[nH]c(CS(=O)(=O)c2ccccc2)nc2ccccc12 | 6
SMILES | INS promoter act
CN(C)C(=O)C1C2NC(=S)N(c3ccc(Cl)cc3)C1(C)Oc1ccc(Cl)cc12 (stereo unspecified) | 7
CC(C)N1CC=C2C(C#N)=C(N)C(C#N)(C#N)[C@H](c3ccoc3)[C@H]2C1 | 161*
Cc1ccc(N2C(=O)c3ccc(C(=O)N4CCOCC4)cc3C2=O)cc1C | -91
CCN(CC)C1=NC=CC(c2ccccc2)=CC1C (stereo unspecified) | 3
COc1ccc(CCn2c(-c3ccco3)nc3nc4ccccc4nc32)cc1 | 179*
O=C1c2ccccc2C(=O)N1CC(O)CN1CCOCC1 (stereo unspecified) | 533*
